ChEMBL document CHEMBL4400518, “Synthesis, antimicrobial and cytotoxic activities, and molecular docking studies of N-arylsulfonylindoles containing an aminoguanidine, a semicarbazide, and a thiosemicarbazide moiety” (Eur J Med Chem, 2019)
≈ marks a conversion by molar mass, not a printed value.

Experiments:
Assay type in all cases: functional
[1] = system: Escherichia coli; assay: Antibacterial activity against Escherichia coli CMCC 25922 measured after 24 hrs by ELISA; details: CMCC 25922, 24 h
Method in brief: (§1)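 Broth microdilution MIC. Mid-log bacteria in MHB or TSB diluted 1000-fold, inoculated at 10^5 CFU/mL. Compounds added from DMSO stocks; final DMSO at most 0.05%. Incubation 24 h at 37 °C. Growth read as absorbance at 630 nm. MIC taken as the lowest concentration giving complete growth inhibition. Three independent experiments.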

[2] = system: Staphylococcus aureus; assay: Antibacterial activity against Staphylococcus aureus CMCC 25923 measured after 24 hrs by ELISA; details: CMCC 25923, 24 h; method in brief: as §1
[3] = system: Bacillus subtilis; assay: Antibacterial activity against Bacillus subtilis CMCC 63501 measured after 24 hrs by ELISA; details: CMCC 63501, 24 h; method in brief: as §1
[4] = system: Escherichia coli; assay: Antibacterial activity against Escherichia coli CMCC 44568 measured after 24 hrs by ELISA; details: CMCC 44568, 24 h; method in brief: as §1
[5] = system: Pseudomonas aeruginosa; assay: Antibacterial activity against Pseudomonas aeruginosa CMCC 10104 measured after 24 hrs by ELISA; details: CMCC 10104, 24 h; method in brief: as §1
[6] = system: Staphylococcus aureus; assay: Antibacterial activity against Staphylococcus aureus CMCC(B) 26003 measured after 24 hrs by ELISA; details: CMCC(B) 26003, 24 h; method in brief: as §1
[7] = system: Streptococcus pneumoniae; assay: Antibacterial activity against Streptococcus pneumoniae CMCC 31968 measured after 24 hrs by ELISA; details: CMCC 31968, 24 h
[8] = system: Enterococcus faecalis; assay: Antibacterial activity against Enterococcus faecalis CMCC 29212 measured after 24 hrs by ELISA; details: CMCC 29212, 24 h; method in brief: as §1
[9] = system: Pseudomonas aeruginosa; assay: Antibacterial activity against Pseudomonas aeruginosa CMCC 27853 measured after 24 hrs by ELISA; details: CMCC 27853, 24 h; method in brief: as §1
[10] = system: Streptococcus pyogenes; assay: Antibacterial activity against Streptococcus pyogenes CMCC 32067 measured after 24 hrs by ELISA; details: CMCC 32067, 24 h; method in brief: as §1

| MIC [1] | MIC [2] | MIC [3] | MIC [4] | MIC [5] | MIC [6] | MIC [7] | MIC [8] | MIC [9] | MIC [10] | Structure (SMILES) |
| --- | --- | --- | --- | --- | --- | --- | --- | --- | --- | --- |
| > 320 µM | 320 µM (≈ 128 µg/mL) | > 320 µM | > 320 µM | > 320 µM | 320 µM (≈ 128 µg/mL) | > 320 µM | > 320 µM | > 320 µM | > 320 µM | CC/C(=N/NC(N)=S)c1cn(S(=O)(=O)c2ccc(C)cc2)c2ccccc12 |
| 18.5 µM (≈ 8.03 µg/mL) | 4.62 µM (≈ 2.01 µg/mL) | 9.24 µM (≈ 4.01 µg/mL) | 9.24 µM (≈ 4.01 µg/mL) | > 296 µM | 4.62 µM (≈ 2.01 µg/mL) | 4.62 µM (≈ 2.01 µg/mL) | 9.24 µM (≈ 4.01 µg/mL) | > 296 µM | 296 µM (≈ 128 µg/mL) | C/C(=N/NC(=N)N)c1cn(S(=O)(=O)c2ccccc2)c2ccc(Br)cc12 |
| > 358 µM | > 358 µM | > 358 µM | > 358 µM | > 358 µM | 179 µM (≈ 64.1 µg/mL) | > 358 µM | > 358 µM | 358 µM (≈ 128 µg/mL) | > 358 µM | NC(=S)N/N=C\c1cn(S(=O)(=O)c2ccccc2)c2ccccc12 |
| 332 µM (≈ 128 µg/mL) | 332 µM (≈ 128 µg/mL) | 82.9 µM (≈ 32 µg/mL) | 332 µM (≈ 128 µg/mL) | > 332 µM | 64 µM (≈ 24.7 µg/mL) | > 332 µM | 166 µM (≈ 64.1 µg/mL) | 332 µM (≈ 128 µg/mL) | > 332 µM | CC/C(=N/NC(N)=S)c1cn(S(=O)(=O)c2ccccc2)c2ccccc12 |
| > 346 µM | 346 µM (≈ 128 µg/mL) | > 346 µM | > 346 µM | > 346 µM | > 346 µM | > 346 µM | > 346 µM | > 346 µM | > 346 µM | CC/C(=N/NC(N)=O)c1cn(S(=O)(=O)c2ccccc2)c2ccccc12 |
| > 360 µM | > 360 µM | 89.9 µM (≈ 32 µg/mL) | > 360 µM | > 360 µM | 360 µM (≈ 128 µg/mL) | > 360 µM | > 360 µM | > 360 µM | > 360 µM | C/C(=N/NC(N)=O)c1cn(S(=O)(=O)c2ccccc2)c2ccccc12 |
| > 375 µM | 11.7 µM (≈ 4 µg/mL) | 11.7 µM (≈ 4 µg/mL) | 23.5 µM (≈ 8.01 µg/mL) | 23.5 µM (≈ 8.01 µg/mL) | 5.87 µM (≈ 2 µg/mL) | 46.9 µM (≈ 16 µg/mL) | 46.9 µM (≈ 16 µg/mL) | 46.9 µM (≈ 16 µg/mL) | > 375 µM | N=C(N)N/N=C\c1cn(S(=O)(=O)c2ccccc2)c2ccccc12 |
| > 284 µM | > 284 µM | 284 µM (≈ 128 µg/mL) | > 284 µM | > 284 µM | 284 µM (≈ 128 µg/mL) | > 284 µM | > 284 µM | > 284 µM | > 284 µM | C/C(=N/NC(N)=S)c1cn(S(=O)(=O)c2ccccc2)c2ccc(Br)cc12 |
| > 305 µM | 305 µM (≈ 128 µg/mL) | 19.1 µM (≈ 8.03 µg/mL) | > 305 µM | > 305 µM | 38.1 µM (≈ 16.1 µg/mL) | > 305 µM | > 305 µM | > 305 µM | > 305 µM | NC(=O)N/N=C\c1cn(S(=O)(=O)c2ccccc2)c2ccc(Br)cc12 |
| > 295 µM | 295 µM (≈ 128 µg/mL) | 295 µM (≈ 128 µg/mL) | > 295 µM | > 295 µM | 295 µM (≈ 128 µg/mL) | > 295 µM | 36.9 µM (≈ 16 µg/mL) | > 295 µM | > 295 µM | C/C(=N/NC(N)=O)c1cn(S(=O)(=O)c2ccccc2)c2ccc(Br)cc12 |
| 360 µM (≈ 128 µg/mL) | 180 µM (≈ 64.1 µg/mL) | 44.9 µM (≈ 16 µg/mL) | 360 µM (≈ 128 µg/mL) | > 360 µM | 44.9 µM (≈ 16 µg/mL) | > 360 µM | > 360 µM | 360 µM (≈ 128 µg/mL) | > 360 µM | Cc1ccc(S(=O)(=O)n2cc(/C=N\NC(N)=O)c3ccccc32)cc1 |
| 17.9 µM (≈ 8.03 µg/mL) | 4.47 µM (≈ 2 µg/mL) | 4.47 µM (≈ 2 µg/mL) | 4.47 µM (≈ 2 µg/mL) | > 286 µM | 4.47 µM (≈ 2 µg/mL) | 1.12 µM (≈ 0.502 µg/mL) | 8.95 µM (≈ 4.01 µg/mL) | > 286 µM | > 286 µM | CC/C(=N/NC(=N)N)c1cn(S(=O)(=O)c2ccccc2)c2ccc(Br)cc12 |
| > 276 µM | > 276 µM | 69 µM (≈ 32.1 µg/mL) | > 276 µM | > 276 µM | 276 µM (≈ 128 µg/mL) | > 276 µM | > 276 µM | 276 µM (≈ 128 µg/mL) | > 276 µM | CC/C(=N/NC(N)=S)c1cn(S(=O)(=O)c2ccccc2)c2ccc(Br)cc12 |
| > 286 µM | > 286 µM | > 286 µM | > 286 µM | > 286 µM | > 286 µM | > 286 µM | > 286 µM | > 286 µM | > 286 µM | CC/C(=N/NC(N)=O)c1cn(S(=O)(=O)c2ccccc2)c2ccc(Br)cc12 |
| > 276 µM | 276 µM (≈ 128 µg/mL) | > 276 µM | > 276 µM | > 276 µM | 276 µM (≈ 128 µg/mL) | > 276 µM | > 276 µM | > 276 µM | > 276 µM | C/C(=N/NC(N)=S)c1cn(S(=O)(=O)c2ccc(C)cc2)c2ccc(Br)cc12 |
